# Assay outcomes (PubChem)
# procasp3 activ – procaspase-3 (human) activation. recombinant procaspase-3 D3A, Ac-DEVD-pNA absorbance 405 nm. AID 463141. activation, % at 8.5 µM. 330,000 compounds, 0.11% hits;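 active means activation above the mean of all tested compounds plus 3 SD, cut at about 21% in these data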;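 further: 0% = DMSO alone and 100% = DMSO wells spiked with extra 5 µM PC-3 D3A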
#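 assay system = Procaspase-3 D3A mutant | signal = absorbance at 405 nm, 0 and 120 min | times = 1 h preincubation plus 2 h reaction at 25 °C | repeats = single replicate | read-out = % activation between DMSO and enzyme-spiked controls | medium = Zinc-free HEPES saline buffer with Triton X-100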
# IDE cell activ – IDE (human) activation, cell-based. P14735. HEK cells, FAbeta-B cleavage, fluorescence polarization; 0% vehicle, 100% cell-free pure enzyme wells. activation, % at 5.96 µM. 340,000 compounds, 0.073% hits;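 active means activation above the mean of all tested compounds plus 3 SD, set per screening campaign, cut at about 17% in these data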
# IDE cell inh – inhibitors of human insulin-degrading enzyme in cells; P14735; HEK cells, FAbetaB cleavage, fluorescence polarization; inhibition, % at 5.59 µM; 320,000 compounds, 0.41% hits;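 active means percent inhibition above the average of all tested compounds plus 3 SD, set per screening campaign, cut at about 16% in these data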;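 further: IDE supplied by intact live HEK cells; FP after avidin binding of uncleaved biotin substrate so inhibition keeps polarization high; 0% = DMSO wells and 100% = 60 µM reference IDE inhibitor Ii1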
# proCasp7 act – activates human procaspase-7, counter-screen for procaspase-3 activators. recombinant procaspase-7, Ac-DEVD-pNA absorbance 405 nm; D23A/D198A/D206A triple mutant, cannot self-cleave; scale: DMSO 0, 5 µM enzyme 100. 330,000 compounds, 0.093% hits. P55210. AID 463210. activation, % at 8.5 µM;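 active means percent activation above the screen-wide mean plus 3 SD, cut at about 25% in these data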
#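 Assay system – Uncleavable procaspase-7 mutant enzyme · Quantity – 2 µM procaspase-7 mutant as dispensed · Times – 1 h preincubation, 2 h reaction · Dosing – single nominal 8.5 µM compound dose, 0.8% DMSO final · Buffer or medium – Zinc-free 50 mM HEPES buffer, pH 7.4, with NaCl and Triton X-100 · Detection – Epi-absorbance of released pNA at 405 nm, two timepoints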
# PHOSPHO1 block – PHOSPHO1 (human) inhibition. 290,000 compounds, 1.1% hits. recombinant PHOSPHO1, absorbance phosphatase assay. inhibition, % at 13.3 µM. Q8TCT1; in the data active means inhibition above about 60%
# Target sequence (Q8TCT1 whole entry, looked up): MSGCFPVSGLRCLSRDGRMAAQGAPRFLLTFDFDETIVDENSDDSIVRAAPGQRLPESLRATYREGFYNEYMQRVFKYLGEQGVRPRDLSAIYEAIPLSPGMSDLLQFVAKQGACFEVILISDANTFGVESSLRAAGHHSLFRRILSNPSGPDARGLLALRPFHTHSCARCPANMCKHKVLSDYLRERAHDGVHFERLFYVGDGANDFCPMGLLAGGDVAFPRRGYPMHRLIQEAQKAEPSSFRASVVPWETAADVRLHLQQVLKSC
# UBC13 polyUb – human UBC13 polyubiquitination inhibition; P61088; UBC13 polyubiquitin chain formation, TR-FRET; inhibition, % at 20 µM; 330,000 compounds, 0.47% hits; AID 485273; in the data active means inhibition above about 45%, passing the limit was not always enough; inconclusive means no clear call, values can overlap the other calls
# Target sequence (P61088 whole entry, looked up): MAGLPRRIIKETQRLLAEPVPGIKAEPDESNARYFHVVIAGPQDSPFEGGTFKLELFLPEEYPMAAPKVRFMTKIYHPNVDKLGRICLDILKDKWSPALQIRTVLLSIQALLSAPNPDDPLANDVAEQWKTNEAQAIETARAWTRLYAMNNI
# An asterisk follows results filed as active; u = inconclusive; x = no result shown. Hits are enriched below; roughly 1.9% of the tested compounds scored in any of these assays.
SMILES,procasp3 activ,IDE cell activ,IDE cell inh,proCasp7 act,PHOSPHO1 block,UBC13 polyUb
Cc1cc(Cl)ccc1OCC(=O)Nc1ccccc1C(=O)N1CCOCC1,-59.6,5.4,-1.6,4.9,61.0*,-7.9
CCn1nc(NS(=O)(=O)c2ccc([N+](=O)[O-])cc2)c2cc3ccccc3nc21,0.8,-2.5,9.3,-2.8,54.1,-14.3
CN(C)S(=O)(=O)n1cc(/C=C(\NC(=O)c2ccccc2Cl)C(=O)NCCN2CCOCC2)c2ccccc21,2.3,-2.1,0.8,-5.5,64.9*,-2.1
Cc1ccc(NC(=O)C(=O)NCCN2CCN(S(C)(=O)=O)CC2)cc1C,-1.2,0.1,0.5,8.0,61.1*,-6.2
Cc1ccc(O)c(C(=O)c2cc(C#N)c(=O)n(-c3c(C)n(C)n(-c4ccccc4)c3=O)c2)c1,9.4,-9.8,6.9,3.3,3.8,5.8
Nc1nc(CSc2nc3ccccc3[nH]2)cs1,-2.8,1.4,0.8,-1.4,97.1*,-0.6
Cn1c(COc2ccccc2)nnc1SCc1nc2ccccc2[nH]1,1.0,5.7,2.9,-0.4,35.7,6.2
CSc1ccccc1C(=O)NCCCn1ccnc1,-3.2,1.9,-1.3,7.7,13.8,-0.3
O=C(Cn1c(NCCCO)nc2ccccc21)c1ccc(F)cc1,7.5,2.4,1.3,8.2,23.9,-3.0
C=CC[C@H](CC(=O)NCCO)C(=O)N[C@@H](COC(=O)[C@@H](CC=C)CC(=O)OC(C)(C)C)Cc1c[nH]c2ccccc12,-2.7,4.2,-1.5,-8.5,x,12.5
O=C1OC(c2ccccc2)(c2cc(Br)ccc2O)c2ccccc21 (stereo unspecified),x,2.0,x,x,x,x
CCCCn1c(-c2csc(CC)c2)n[nH]c1=S,-15.7,-8.9,4.5,-33.3,14.1,-7.2
CCC1CCCCN1S(=O)(=O)c1ccc([N+](=O)[O-])cc1 (stereo unspecified),-0.1,5.6,-0.4,0.8,8.3,-2.6
O=C(Nc1ccccc1)OCCc1ccccn1,x,1.6,x,x,x,x
CCCCCc1nnc(NC(=O)C2CCCO2)s1 (stereo unspecified),3.4,35.7*,1.3,-5.8,48.3,4.3
Cc1cc(C)c2nc3s/c(=C/c4ccccc4)c(=O)n3c2c1,x,x,x,x,92.7*,x
CC(=O)N1CCN(c2nc(-c3ccco3)c3c(c2C#N)CC(C)(C)SC3)CC1,-1.1,-3.2,3.9,-13.6,86.5*,-31.7
CCN(CC)CCN(C)C(=O)CCc1nnc(-c2ccc(C)s2)o1,3.5,8.1,-1.0,-4.5,60.1*,5.6
COC(=O)c1ccc(CSc2nc3c(cnn3-c3ccc(C)cc3)c(=O)[nH]2)o1,12.2,-0.5,1.9,-2.0,-14.4,6.3
N#Cc1c(-c2ccncc2)c2c([nH]c1=O)-c1ccccc1OC2,-7.8,x,5.3,-0.6,26.8,7.6
COc1ccc(N=Nc2nc3cc(Br)c(Br)cc3n2C)c(OC)c1,-3.1,11.1,-17.6,-5.5,72.2*,x
O=C(NC(=S)Nc1ccc(Cc2ccncc2)cc1)c1ccccc1Cl,-5.2,3.6,-1.9,-10.3,3.6,-12.5
c1csc(-c2nn3c(Cn4cnc5ccccc54)nnc3s2)c1,2.1,0.9,5.5,-9.6,83.0*,-1.1
COCC(C)n1c(C)cc(C(=O)CSc2nnc(N)s2)c1C (stereo unspecified),-0.9,5.7,7.3,-0.7,99.2*,-1.1
CC(C)c1nnc(SCC(=O)NCCC2=CCCCC2)n1N,-2.5,-6.9,8.0,-8.3,92.2*,2.8
SMILES,procasp3 activ,IDE cell activ,IDE cell inh,proCasp7 act,PHOSPHO1 block,UBC13 polyUb
COc1ccccc1NC(=O)COC(=O)C12CC3CC(CC(Cl)(C3)C1)C2,-5.0,2.4,6.3,8.1,38.9,41.4
Cc1cc(Cl)ccc1OCC(=O)Nc1ccccc1N1CCOCC1,-4.7,4.4,-0.3,0.7,-40.7,12.5
CC(=O)N1CCN(C(=O)c2ccc(OC3CCN(Cc4ccccn4)CC3)cc2)CC1,1.6,-2.8,5.8,7.1,51.6,-2.6
O=C1c2cccc3c(O)ccc(c23)C(=O)N1Cc1ccco1,x,29.7*,x,x,-0.2,-138.9
CC(NC(=O)c1ccc(OC2CCN(Cc3ccccn3)CC2)cc1)c1nccs1 (stereo unspecified),6.4,-2.7,10.1,-5.2,22.6,4.8
CCOc1ccc(C2=CSC3=NCCN23)cc1[N+](=O)[O-],0.9,3.3,3.0,5.6,6.5,2.4
Cn1c(C(=O)NCCN2CCOCC2)cc2c(=O)n(C)c3ccccc3c21,8.4,6.2,3.1,2.4,-9.3,13.8
CCn1c(COc2ccc(C)cc2)nnc1SCc1nc2ccccc2[nH]1,6.2,4.2,0.8,10.2,93.6*,2.7
Cc1cc(NC(=O)CSCC(=O)Nc2nc3ccccc3[nH]2)no1,9.2,-2.6,0.5,4.6,x,-0.9
COc1cc(/C=C2\N=C3CCCCCN3C2=O)ccc1O,-3.9,-11.2,3.6,-6.6,67.2*,-43.6
O=C(NCc1ncc(C(F)(F)F)cc1Cl)Nc1ccccc1,2.7,3.6,2.2,-5.8,x,1.2
COc1ccc(/C=C/C(=O)OCC(=O)N2CCCCCC2)c(OC)c1,1.4,3.6,3.0,4.2,x,-2.0
COCCCNc1c2c3c(cccc3[nH]c1=O)C(=O)c1ccccc1-2,-3.8,33.3*,-6.9,-11.4,4.3,-447.8
CCOc1ccc(C(=O)Nc2ccc(NC(=O)c3ccccc3)cc2)cc1Br,1.1,3.1,0.7,3.6,-7.8,-3.2
COc1ccc2c(-c3ccccc3)cc(SCC(=O)NC(N)=O)nc2c1,1.0,25.7*,4.6,2.2,17.2,3.9
O=C(CN1CCSC1=O)Nc1ccc(N2CCOCC2)cc1,x,2.1,x,x,x,-4.8
Cc1c(C(=O)Nc2ccncc2)sc2nc(-c3ccc(F)cc3)cn12,0.5,-24.8,5.2,3.7,6.3,15.8
CC1(C)CC[C@]2(C(=O)O)[C@H](O)C[C@]3(C)C(=CCC4[C@@]5(C)C[C@H](O)[C@H](O)[C@@](C)(CO)C5CC[C@]43C)[C@@H]2C1 (stereo partly specified),1.7,0.8,10.1,-3.7,x,-5.9
C1=CC2c3ccccc3NC(c3ccncc3)C2C1 (stereo unspecified),-9.4,1.2,8.6,-11.6,78.7*,-20.3
O=C1NC(=S)SC1=C1CCCC1,-16.2,-0.3,5.7,-23.0,71.3*,-2.2
O=C(Cn1nc(C(F)F)cc1C(F)F)NNC(=S)Nc1ccc(Cl)cc1,-7.6,-2.8,1.3,-9.0,99.7*,-5.6
